Test results taken from ChEMBL document CHEMBL3352049, “Taxanes with high potency inducing tubulin assembly overcome tumoural cell resistances” (Bioorg Med Chem, 2014).
Activity calls are given as the source filed them. The calls are words filed in the database; no cut-off is given here.

Legend:
[1] = Cytotoxicity against human 1A9/A8 cells by MTT assay; type: functional, cell-based
Summary of the method: (§1)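 MTT assay run as a modified version of an earlier method. IC50 in nM is the mean ± SEM of three independent assays. Relative resistance is the IC50 in the resistant line (1A9 tubulin mutants, or βIII-transfected HeLa) divided by the IC50 in the parental line (1A9 or HeLa).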

A2780 [2] = test: Cell cycle arrest at G2/M phase in human A2780 cells at 30 nM after 20 hrs by flow cytometry; type: functional, cell-based
[3] = Cell cycle arrest at G2/M phase in human A2780AD cells at 30 nM after 20 hrs by flow cytometry; type: functional, cell-based; details: A2780 ADR
microtubule (Bos taurus) [4] = test: Binding affinity to paclitaxel site of microtubule (Bos taurus) after 30 mins at 26 degC by epothilone B displacement method
[5] = Cytotoxicity against human 1A9PTX10 cells by MTT assay; type: functional, cell-based; details: 1A9/ptx-10; summary of the method: as §1
HeLa [6] = test: Cytotoxicity against human HeLa cells transfected with wild-type tubulin beta3 by MTT assay; type: functional, cell-based; summary of the method: as §1
A549 [7] = test: Cell cycle arrest at G2/M phase in human A549 cells at 60 nM after 20 hrs by flow cytometry; type: functional, cell-based
A549 [8] = test: Effect on microtubule cytoskeleton in human A549 cells assessed as induction of micronuleated cells with short microtubules in cytoplasm at 60 to 120 nM after 24 hrs by immunofluorescence assay; type: cell-based
Summary of the method: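 A549 cells were grown overnight on coverslips, then given DMSO vehicle or ligand (60 or 120 nM) for 24 h. Cells were permeabilized with Triton X-100 and fixed in 3.7% formaldehyde. Microtubules were stained with DM1A α-tubulin antibody and DNA with Hoechst 33342. Preparations were viewed by epifluorescence microscopy.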

1A9 [9] = test: Cytotoxicity against human 1A9 cells by MTT assay; type: functional, cell-based; summary of the method: as §1
microtubule (Bos taurus) [10] = test: Binding affinity to paclitaxel site of microtubule (Bos taurus) after 30 mins at 40 degC by epothilone B displacement method
Tubulin (Bos taurus) = Tubulin (Bos taurus) (UniProt Q6B856+Q862L2+Q862F3); test: Induction of calf brain tubulin polymerization assessed as tubulin concentration required to form microtubules by electron microscopy
Summary of the method: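 Critical tubulin concentration found by centrifugation and quantification of the polymer formed. Polymers adsorbed onto formvar/carbon-coated copper grids, stained with 1% uranyl acetate, and viewed by electron microscopy at 100 kV.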

A549 [11] = test: Cell cycle arrest at G2/M phase in human A549 cells at 30 nM after 20 hrs by flow cytometry; type: functional, cell-based
HeLa [12] = test: Cytotoxicity against human HeLa cells by MTT assay; type: functional, cell-based; summary of the method: as §1
[13] = Cytotoxicity against human MCF7/R cells by MTT assay; type: functional, cell-based; details: MCF7R
[14] = Cytotoxicity against human 1A9PTX22 cells by MTT assay; type: functional, cell-based; details: 1A9/ptx-22; summary of the method: as §1
[15] = Cell cycle arrest at G2/M phase in human A2780AD cells at 60 nM after 20 hrs by flow cytometry; type: functional, cell-based; details: A2780 ADR
microtubule (Bos taurus) [16] = test: Binding affinity to paclitaxel site of microtubule (Bos taurus) after 30 mins at 30 degC by epothilone B displacement method
A2780 [17] = test: Cytotoxicity against human A2780 cells by MTT assay; type: functional, cell-based
[18] = Cytotoxicity against human A2780AD cells by MTT assay; type: functional, cell-based; details: A2780 ADR
A2780 [19] = test: Cell cycle arrest at G2/M phase in human A2780 cells at 60 nM after 20 hrs by flow cytometry; type: functional, cell-based
microtubule (Bos taurus) [20] = test: Binding affinity to paclitaxel site of microtubule (Bos taurus) after 30 mins at 35 degC by epothilone B displacement method
1A9 [21] = test: Resistance ratio of IC50 for human 1A9PTX10 cells to IC50 for human 1A9 cells; type: functional
Summary of the method: (§2)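 Relative resistance is the IC50 in the 1A9 tubulin-mutant line divided by the IC50 in parental 1A9 ovarian carcinoma cells. Each IC50 (nM) is the mean ± SEM of three independent assays.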

microtubule (Bos taurus) [22] = test: Binding affinity to microtubule (Bos taurus) after 30 mins at 35 degC by flutax-2 displacement method
[23] = Resistance ratio of IC50 for human A2780AD cells to IC50 for human A2780 cells; type: functional, A2780 ADR
microtubule (Bos taurus) [24] = test: Binding affinity to microtubule (Bos taurus) after 30 mins at 40 degC by flutax-2 displacement method
microtubule (Bos taurus) [25] = test: Binding affinity to microtubule (Bos taurus) after 30 mins at 30 degC by flutax-2 displacement method
MCF7 = test: Cytotoxicity against human MCF7 cells by MTT assay; type: functional, cell-based
microtubule (Bos taurus) [26] = test: Binding affinity to microtubule (Bos taurus) after 30 mins at 26 degC by flutax-2 displacement method
HeLa [27] = test: Resistance ratio of IC50 for human HeLa cells transfected with wild-type tubulin beta3 to IC50 for human HeLa cells; type: functional
Summary of the method: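 Relative resistance is the IC50 in HeLa cells transfected with wild-type βIII-tubulin divided by the IC50 in parental HeLa cells. Each IC50 (nM) is the mean ± SEM of three independent assays.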

1A9 [28] = test: Resistance ratio of IC50 for human 1A9/A8 cells to IC50 for human 1A9 cells; type: functional
A549 [29] = test: Effect on microtubule cytoskeleton in human A549 cells assessed as induction of MS bundles of microtubules near membrane and nucleus at 50 to 500 nM after 24 hrs by immunofluorescence assay; type: cell-based
Summary of the method: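 A549 cells grown overnight on 12 mm round coverslips, then exposed 24 h to DMSO vehicle or ligand at serial concentrations. Permeabilized with Triton X100, fixed in 3.7% formaldehyde. Microtubules stained with DM1A anti-α-tubulin monoclonal, DNA with Hoechst 33342. Viewed by epifluorescence microscopy and imaged with a cooled CCD camera.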

1A9 [30] = test: Resistance ratio of IC50 for human 1A9PTX22 cells to IC50 for human 1A9 cells; type: functional; summary of the method: as §2
microtubule (Bos taurus) [31] = test: Binding affinity to microtubule (Bos taurus) after 30 mins at 32 degC by flutax-2 displacement method
microtubule (Bos taurus) [32] = test: Binding affinity to microtubule (Bos taurus) after 30 mins at 42 degC by flutax-2 displacement method
microtubule (Bos taurus) [33] = test: Binding affinity to microtubule (Bos taurus) after 30 mins at 27 degC by flutax-2 displacement method
microtubule (Bos taurus) [34] = test: Binding affinity to microtubule (Bos taurus) after 30 mins at 37 degC by flutax-2 displacement method

Structure (SMILES) | IC50 [1] [nM] | Activity (A2780 [2]) | IC50 [5] [nM] | IC50 (HeLa [6]) [nM] | Activity (A549 [8]) | IC50 (1A9 [9]) [nM] | Activity (Tubulin (Bos taurus)) [µM] | IC50 (HeLa [12]) [nM] | IC50 [13] [nM] | IC50 [14] [nM] | IC50 (A2780 [17]) [nM] | IC50 [18] [nM] | Ratio IC50 (1A9 [21]) | Kb (microtubule (Bos taurus) [22]) [×10⁷ /M] | Ratio IC50 [23] | Kb (microtubule (Bos taurus) [24]) [×10⁷ /M] | Kb (microtubule (Bos taurus) [25]) [×10⁷ /M] | Kb (microtubule (Bos taurus) [26]) [×10⁷ /M] | Ratio IC50 (HeLa [27]) | Ratio IC50 (1A9 [28]) | other results
CCC(=O)O[C@H]1C(=O)[C@@]2(C)[C@H]([C@H](OC(=O)c3cccc(OC)c3)[C@]3(O)C[C@H](OC(=O)[C@H](O)[C@H](C=C(C)C)NC(=O)OC(C)(C)C)C(C)=C1C3(C)C)[C@]1(OC(C)=O)CO[C@@H]1C[C@@H]2O | 4 | Active | 2.9 | 4.8 | Active | 3.3 | 0.6 | 5.7 | 0.33 | 4.9 | 3.4 | 10.5 |  |  |  |  |  |  |  |  | Activity [3]: Active; Kb (microtubule (Bos taurus) [4]): 731 ×10⁷ /M; Activity (A549 [7]): Active; Kb (microtubule (Bos taurus) [10]): 318 ×10⁷ /M; Activity (A549 [11]): Active; Activity [15]: Active; Kb (microtubule (Bos taurus) [16]): 545 ×10⁷ /M; Activity (A2780 [19]): Active; Kb (microtubule (Bos taurus) [20]): 478 ×10⁷ /M
CCC(=O)O[C@H]1C(=O)[C@@]2(C)[C@H]([C@H](OC(=O)c3cccc(N=[N+]=[N-])c3)[C@]3(O)C[C@H](OC(=O)[C@H](O)[C@@H](NC(=O)OC(C)(C)C)c4ccccc4)C(C)=C1C3(C)C)[C@]1(OC(C)=O)CO[C@@H]1C[C@@H]2O | 3.8 |  | 2.4 | 16 | Active | 3.1 | 3.6 | 9.2 | 153 | 12 | 7 | 9.1 | 0.4 | 628 | 1.3 | 355 | 748 | 612 | 1.7 | 1.2 | IC50 (MCF7): 1.9 nM
CC(=O)O[C@H]1C(=O)[C@@]2(C)[C@H]([C@H](OC(=O)c3ccccc3)[C@]3(O)C[C@H](OC(=O)[C@H](O)[C@@H](NC(=O)c4ccccc4)c4ccccc4)C(C)=C1C3(C)C)[C@]1(OC(C)=O)CO[C@@H]1C[C@@H]2O [PACLITAXEL] | 4.2 |  | 81.4 |  |  | 3.9 | 4.2 | 0.7 |  | 32.8 | 0.4 | 1240 |  |  |  |  |  |  |  |  | Activity (A549 [29]): Active
CC(=O)O[C@H]1C(=O)[C@@]2(C)[C@H]([C@H](OC(=O)c3ccccc3)[C@]3(O)C[C@H](OC(=O)[C@H](O)[C@H](CC(C)C)NC(=O)OC(C)(C)C)C(C)=C1C3(C)C)[C@]1(OC(C)=O)CO[C@@H]1C[C@@H]2O | 11.5 | Active | 1.75 | 11.2 | Active | 2.4 | 1.6 | 4.4 | 2.8 | 4.95 | 3.7 | 29.1 | 0.7 | 2.4 | 7.9 | 2.7 | 2.7 | 3 | 2.5 | 4.7 | Activity [3]: Active; Ratio IC50 (1A9 [30]): 2; Activity (A549 [7]): Active; Kb (microtubule (Bos taurus) [31]): 2.7 ×10⁷ /M; Kb (microtubule (Bos taurus) [32]): 2.5 ×10⁷ /M; Activity (A549 [11]): Active; IC50 (MCF7): 0.35 nM; Kb (microtubule (Bos taurus) [33]): 2.8 ×10⁷ /M; Kb (microtubule (Bos taurus) [34]): 2.3 ×10⁷ /M; Activity [15]: Active; Activity (A2780 [19]): Active
CC(=O)O[C@@]12CO[C@@H]1C[C@H](O)[C@@]1(C)C(=O)[C@H](OC(=O)C3CC3)C3=C(C)[C@@H](OC(=O)[C@H](O)[C@H](C=C(C)C)NC(=O)OC(C)(C)C)C[C@@](O)([C@@H](OC(=O)c4ccccc4)[C@H]21)C3(C)C | 12.2 | Active | 10.8 | 11.2 | Active | 5 | 0.9 | 2.1 | 2.1 | 7.9 | 5.2 | 10.9 | 2.2 | 8 | 2.1 | 7 | 10 | 12 | 5.3 | 2.4 | Activity [3]: Active; Ratio IC50 (1A9 [30]): 1.6; Activity (A549 [7]): Active; Kb (microtubule (Bos taurus) [31]): 9 ×10⁷ /M; Kb (microtubule (Bos taurus) [32]): 6 ×10⁷ /M; Activity (A549 [11]): Active; Kb (microtubule (Bos taurus) [33]): 11 ×10⁷ /M; Kb (microtubule (Bos taurus) [34]): 7 ×10⁷ /M; Activity [15]: Active; Activity (A2780 [19]): Active
CC(=O)O[C@@]12CO[C@@H]1C[C@H](O)[C@@]1(C)C(=O)[C@H](O)C3=C(C)[C@@H](OC(=O)[C@H](O)[C@@H](NC(=O)OC(C)(C)C)c4ccccc4)C[C@@](O)([C@@H](OC(=O)c4ccccc4)[C@H]21)C3(C)C [DOCETAXEL] |  |  |  |  |  |  | 2.4 |  |  |  |  | 290 |  |  |  |  |  |  |  |  | 
C/C=C(\C)C(=O)N[C@@H](c1ccccc1)[C@@H](O)C(=O)O[C@H]1C[C@@]2(O)[C@@H](OC(=O)c3cccc(N=[N+]=[N-])c3)[C@@H]3[C@]4(OC(C)=O)CO[C@@H]4C[C@H](OC(=O)CC)[C@@]3(C)C(=O)[C@H](O)C(=C1C)C2(C)C | 2 |  | 11.6 | 10.2 | Active | 2.3 | 2.9 | 3.2 |  | 1.9 |  | 14 | 5 | 87 | 5.2 | 52 | 85 | 124 | 3.2 | 0.9 | Ratio IC50 (1A9 [30]): 0.83
